p47phox inh: inhibitors of human p47phox binding. AID 1274. p47phox/p22phox peptide binding, fluorescence polarization, 2 h. P14598. inhibition, % at 24.7 µM. 220,000 tested, 0.53% active;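 active = inhibition above about 30%, limit read from the data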;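 also: 0% = p47phox with labelled peptide and 100% = labelled peptide alone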
RBBP9 inh: human RBBP9 hydrolase inhibition. recombinant RBBP9, FP-Rh probe fluorescence polarization. inhibition, % at 7.94 µM. 220,000 tested, 0.2% active;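 active = inhibition above the campaign mean of all tested compounds plus 3 SD, cut at about 14% in these data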;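 also: plate controls were DMSO wells with RBBP9 for no effect and wells lacking RBBP9 protein for full effect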
Target sequence (O75884 whole entry, looked up): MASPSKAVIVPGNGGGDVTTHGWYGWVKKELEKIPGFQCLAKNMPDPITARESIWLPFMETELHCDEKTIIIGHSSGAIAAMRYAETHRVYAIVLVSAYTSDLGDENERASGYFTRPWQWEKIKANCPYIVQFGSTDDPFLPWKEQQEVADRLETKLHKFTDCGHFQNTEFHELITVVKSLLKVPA
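Measured by: FP readout at 525/598 nm; material: recombinant human RBBP9; also added: Serine-hydrolase probe FP-Rh, 375 nM pre-mixing; medium: Tris buffer pH 8.0, NaCl, Pluronic; replication: one well per compound; doses: one concentration, 7.94 µM nominal, 0.794% DMSO; timing: preincubation 30 min plus labeling 45 min at 25 °C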
Calpain2 inh: calpain II (pig) inhibition. purified calpain II, fluorogenic peptide substrate, 30 min. inhibition, % at 16 µM. 220,000 tested, 0.37% active. AID 1236;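 active = inhibition above about 50%, limit read from the data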
Furin inhibitor: human furin inhibition. P09958. purified furin, fluorogenic substrate cleavage. inhibition, % at 20 µM or 30 µM. 220,000 tested, 0.061% active; in the data active = inhibition above about 25%
RBBP9 inh conf: human RBBP9 inhibition, confirmation | shares compounds with RBBP9 inh | recombinant RBBP9, FP-Rh probe fluorescence polarization | inhibition, % at 7.94 µM | 410 tested, 36% active;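 active = inhibition above the hit cutoff derived for the primary screen, cut at about 15% in these data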;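 also: 0% = RBBP9 with DMSO and 100% = wells lacking RBBP9 protein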
* hit, by the source's call. The list is not random: actives were taken first. Their share in the collection is about 1.1%.

For Cc1c(Cl)cccc1NC(=S)NCC(c1cccnc1)N(C)C (stereo not drawn) the results were p47phox inh -3, RBBP9 inh -9, Calpain2 inh -12 and Furin inhibitor -33.
Cc1nnc(SCC(=O)N2CCCCCC2)n(N)c1=O was read as p47phox inh 5, RBBP9 inh -5, Calpain2 inh -34 and Furin inhibitor -26.
For CCN=C1S/C(=C\c2cc(OCC)c(O)cc2Br)C(=O)N1CC the results were p47phox inh 4, RBBP9 inh 24*, Calpain2 inh 18, Furin inhibitor -9 and RBBP9 inh conf 6.
`Oc1ccc(-c2cn3c(n2)SCC3)cc1O` gave p47phox inh 7, RBBP9 inh 21*, Calpain2 inh -17, Furin inhibitor -16 and RBBP9 inh conf 51*.
`CC(=O)N(c1ccc2oc(=O)sc2c1)S(=O)(=O)c1ccccc1` gave p47phox inh -3, RBBP9 inh 17*, Calpain2 inh -9, Furin inhibitor -11 and RBBP9 inh conf 5.
`CC(C)C(=O)N(c1ccc2oc(=O)sc2c1)S(=O)(=O)c1ccccc1` gave p47phox inh -4, RBBP9 inh -5, Calpain2 inh 14 and Furin inhibitor -13.
COC(=O)C1CSc2[nH]c(=O)sc2C1c1ccc(O)c(OC)c1 (stereo not drawn) was read as p47phox inh -14, RBBP9 inh 14*, Calpain2 inh -21, Furin inhibitor -16 and RBBP9 inh conf 1.
`O=C1c2ccccc2C(=O)N1CCCCSc1nc2ccccc2o1` gave p47phox inh 3, RBBP9 inh -4, Calpain2 inh 19 and Furin inhibitor -4.
For CCOC(=O)COc1ccc2c(=O)c(-c3ccccc3OC)coc2c1 the results were p47phox inh -2, RBBP9 inh -8, Calpain2 inh -54 and Furin inhibitor -26.
Screening CC(=O)NC(c1ccccc1)c1c(O)ccc2ccccc12 (stereo not drawn) returned p47phox inh -6, RBBP9 inh 16*, Calpain2 inh -76, Furin inhibitor -15 and RBBP9 inh conf 17*.
`CC(=O)NC(c1ccc([N+](=O)[O-])cc1)c1c(O)ccc2ccccc12` (stereo not drawn) gave p47phox inh -4, RBBP9 inh -4, Calpain2 inh 0 and Furin inhibitor 0.
For COC(=O)COc1ccc2c(=O)c(-c3ccccc3OC)coc2c1 the results were p47phox inh 1, RBBP9 inh 19*, Calpain2 inh -27, Furin inhibitor -30 and RBBP9 inh conf 7.
`COc1ccc(/C=C/C(=O)Nc2ccccc2)cc1S(=O)(=O)N1CCOCC1` gave p47phox inh -8, RBBP9 inh 37*, Calpain2 inh -3, Furin inhibitor -8 and RBBP9 inh conf 4.
CN(CC(=O)NCCc1ccccc1)S(=O)(=O)c1ccc(Br)cc1 was read as p47phox inh -11, RBBP9 inh 15*, Calpain2 inh 0, Furin inhibitor -23 and RBBP9 inh conf -1.
For O=C(NN1C(=O)/C(=C/C=C/c2ccco2)SC1=S)c1ccccc1O the results were p47phox inh -65, RBBP9 inh 23*, Calpain2 inh 45, Furin inhibitor -12 and RBBP9 inh conf 15*.
For CCN(CC)C(=O)C(=O)c1cccn1-c1ccccc1C#N the results were p47phox inh 3, RBBP9 inh 21*, Calpain2 inh 23, Furin inhibitor -4 and RBBP9 inh conf 7.
`Cc1ccc(C(CC(=O)c2ccc(Cl)cc2)C(=O)O)cc1` (stereo not drawn) gave p47phox inh 1, RBBP9 inh 4, Calpain2 inh -21 and Furin inhibitor -25.
Screening CC(NC(=S)Nc1ccccc1C(F)(F)F)C1CC2CCC1C2 (stereo not drawn) returned p47phox inh -5, RBBP9 inh -1, Calpain2 inh 27 and Furin inhibitor -9.
Cc1c(C(=O)NCc2ccccc2)oc2ccc(S(=O)(=O)N3CCCC3)cc12 was read as p47phox inh -1, RBBP9 inh -5, Calpain2 inh -25 and Furin inhibitor -12.
CC(Cn1cnc2ccccc21)C(=O)O (stereo not drawn) was read as p47phox inh -5, RBBP9 inh 15*, Calpain2 inh -19, Furin inhibitor -21 and RBBP9 inh conf 7.
For COc1ccc(C(=O)NCC(=O)OCC(=O)c2ccc3c(c2)NC(=O)CO3)cc1 the results were p47phox inh -5, RBBP9 inh 0, Calpain2 inh -15 and Furin inhibitor -22.
`CCCCN(C(=O)c1cc2ccccc2o1)c1c(N)n(CC(C)C)c(=O)[nH]c1=O` gave p47phox inh 0, RBBP9 inh 20*, Calpain2 inh 8, Furin inhibitor -12 and RBBP9 inh conf 0.
For CC1CCCN(c2nc3ccsc3c(=O)s2)C1 (stereo not drawn) the results were p47phox inh -3, RBBP9 inh -8, Calpain2 inh -7 and Furin inhibitor -18.

Screening data deposited in PubChem by several laboratories.
